In ChEMBL document CHEMBL5214999, “Identification and Optimization of a Ligand-Efficient Benzoazepinone Bromodomain and Extra Terminal (BET) Family Acetyl-Lysine Mimetic into the Oral Candidate Quality Molecule I-BET432” (J Med Chem, 2022):
≈ marks a conversion by molar mass, not a printed value.

How the values were obtained:
[1] = target: T1, Bromodomain-containing protein 4 (Homo sapiens, UniProt O60885); test: Inhibition of BRD4 BD2 (unknown origin) measured by TR-FRET assay
[2] = target: T1, Bromodomain-containing protein 4; test: Inhibition of BRD4 BD1 (unknown origin) measured by TR-FRET assay
[3] = target: C-C motif chemokine 2 (Homo sapiens, UniProt P13500); test: Inhibition of MCP-1 in LPS-stimulated human whole blood incubate for 24 hrs by immuno assay; assay type: tissue-based
Sequence of C-C motif chemokine 2 (P13500 whole entry): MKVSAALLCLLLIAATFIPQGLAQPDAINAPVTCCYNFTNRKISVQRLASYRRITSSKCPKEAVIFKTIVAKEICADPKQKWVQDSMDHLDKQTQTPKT

[4] = Lipophilicity, logD of compound at pH 7.4 by Chromatography; assay type: physicochemical; settings: buffer
[5] = Artificial membrane permeability of the compound; assay type: ADME; settings: PAMPA; read-out: permeability
[6] = Solubility of the compound at pH 6.5 in fast state simulated intestinal fluid incubated for 16 hrs by HPLC analysis; assay type: physicochemical; settings: fasted state simulated intestinal fluid
[7] = Intrinsic clearance in rat hepatocytes after 60 mins by LC-MS/MS analysis; assay type: ADME, cell-based, Hepatocyte; settings: 1 h
[8] = Intrinsic clearance in dog hepatocytes incubated upto 45 mins by LC-MS/MS analysis; assay type: ADME, cell-based, Canis lupus familiaris, Hepatocyte; settings: 0.75 h
[9] = Intrinsic clearance in human hepatocytes measured after 120 mins by LC-MS/MS analysis; assay type: ADME, cell-based, Hepatocyte; settings: 2 h
[10] = Clearance in Wistar Han rat blood at 3.1 mg/kg, po or 1 mg/kg, iv measured upto 24 hrs by LC-MS/MS analysis; assay type: ADME, organism-based; settings: whole blood
Procedure, shortened: (§1)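 Male Wistar Han rats and beagle dogs were dosed iv as a 1 h infusion in DMSO with 10% (w/v) Kleptose HPB in saline (2%:98% or 5%:95% v/v). Oral doses were given in 1% (w/v) methylcellulose (400 cps) aqueous suspension. Oral values are means of n = 3 and iv values n = 1 unless otherwise noted.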

[11] = Unbound clearance in Wistar Han rat blood at 3.1 mg/kg, po or 1 mg/kg, iv measured upto 24 hrs by LC-MS/MS analysis; assay type: ADME, organism-based; settings: in vivo; procedure, shortened: as §1
[12] = Volume of distribution at steady state in Wistar Han rat at 3.1 mg/kg, po or 1 mg/kg, iv measured upto 24 hrs by LC-MS/MS analysis; assay type: ADME, organism-based; settings: in vivo, read-out: Vdss; procedure, shortened: as §1
[13] = Unbound volume of distribution at steady state in Wistar Han rat at 3.1 mg/kg, po or 1 mg/kg, iv measured upto 24 hrs by LC-MS/MS analysis; assay type: ADME, organism-based; settings: in vivo; procedure, shortened: as §1
[14] = Half-life in Wistar Han rat at 3.1 mg/kg, po or 1 mg/kg, iv measured upto 24 hrs by LC-MS/MS analysis; assay type: ADME, organism-based; settings: in vivo; procedure, shortened: as §1
[15] = Oral bioavailability in Wistar Han rat at 3.1 mg/kg measured upto 24 hrs by LC-MS/MS analysis; assay type: ADME, organism-based; settings: in vivo; procedure, shortened: as §1
[16] = Solubility of the compound in saline by CLND method; assay type: physicochemical
[17] = Unbound fraction in Wistar Han rat at 3.1 mg/kg, po or 1 mg/kg, iv measured upto 24 hrs by LC-MS/MS analysis; assay type: ADME, organism-based; settings: in vivo
[18] = Clearance in Beagle dog blood at 1.5 mg/kg, po or 0.4 mg/kg, iv measured upto 24 hrs by LC-MS/MS analysis; assay type: ADME, organism-based, Canis lupus familiaris; settings: whole blood; procedure, shortened: as §1
[19] = Unbound clearance in Beagle dog blood at 1.5 mg/kg, po or 0.4 mg/kg, iv measured upto 24 hrs by LC-MS/MS analysis; assay type: ADME, organism-based, Canis lupus familiaris; settings: in vivo; procedure, shortened: as §1
[20] = Volume of distribution at steady state in Beagle dog at 1.5 mg/kg, po or 0.4 mg/kg, iv measured upto 24 hrs by LC-MS/MS analysis; assay type: ADME, organism-based, Canis lupus familiaris; settings: in vivo, read-out: Vdss; procedure, shortened: as §1
[21] = Unbound volume of distribution at steady state in Beagle dog at 1.5 mg/kg, po or 0.4 mg/kg, iv measured upto 24 hrs by LC-MS/MS analysis; assay type: ADME, organism-based, Canis lupus familiaris; settings: in vivo; procedure, shortened: as §1
[22] = Half-life in Beagle dog at 1.5 mg/kg, po or 0.4 mg/kg, iv measured upto 24 hrs by LC-MS/MS analysis; assay type: ADME, organism-based, Canis lupus familiaris; settings: in vivo; procedure, shortened: as §1
[23] = Oral bioavailability in Beagle dog at 1.5 mg/kg measured upto 24 hrs by LC-MS/MS analysis; assay type: ADME, organism-based, Canis lupus familiaris; settings: in vivo; procedure, shortened: as §1
[24] = Unbound fraction in Beagle dog at 1.5 mg/kg, po or 0.4 mg/kg, iv measured upto 24 hrs by LC-MS/MS analysis; assay type: ADME, organism-based, Canis lupus familiaris; settings: in vivo
[25] = Clearance in Wistar Han rat blood at 2.9 mg/kg, po or 2.1 mg/kg, iv measured upto 24 hrs by LC-MS/MS analysis; assay type: ADME, organism-based; settings: whole blood; procedure, shortened: as §1
[26] = Volume of distribution at steady state in Wistar Han rat at 2.9 mg/kg, po or 2.1 mg/kg, iv measured upto 24 hrs by LC-MS/MS analysis; assay type: ADME, organism-based; settings: in vivo, read-out: Vdss; procedure, shortened: as §1
[27] = Half-life in Wistar Han rat at 2.9 mg/kg, po or 2.1 mg/kg, iv measured upto 24 hrs by LC-MS/MS analysis; assay type: ADME, organism-based; settings: in vivo; procedure, shortened: as §1
[28] = Oral bioavailability in Wistar Han rat at 2.9 mg/kg measured upto 24 hrs by LC-MS/MS analysis; assay type: ADME, organism-based; settings: in vivo; procedure, shortened: as §1
[29] = target: Cytochrome P450 3A4 (Homo sapiens, UniProt P08684); test: Inhibition of CYP3A4 (unknown origin); assay type: ADME
Sequence of Cytochrome P450 3A4 (P08684 whole entry): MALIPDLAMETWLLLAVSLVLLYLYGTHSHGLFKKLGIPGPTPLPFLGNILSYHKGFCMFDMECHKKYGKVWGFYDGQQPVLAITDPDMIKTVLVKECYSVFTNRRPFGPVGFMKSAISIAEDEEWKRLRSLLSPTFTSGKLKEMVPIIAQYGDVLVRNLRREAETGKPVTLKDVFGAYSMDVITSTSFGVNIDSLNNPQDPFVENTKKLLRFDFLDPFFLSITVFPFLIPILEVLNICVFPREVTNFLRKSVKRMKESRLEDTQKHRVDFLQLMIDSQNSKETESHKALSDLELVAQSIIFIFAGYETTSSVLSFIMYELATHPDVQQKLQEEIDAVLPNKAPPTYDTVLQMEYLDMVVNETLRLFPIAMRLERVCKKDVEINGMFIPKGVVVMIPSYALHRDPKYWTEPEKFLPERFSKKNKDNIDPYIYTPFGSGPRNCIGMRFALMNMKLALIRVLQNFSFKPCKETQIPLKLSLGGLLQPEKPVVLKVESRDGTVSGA

[30] = target: Voltage-gated inwardly rectifying potassium channel KCNH2 (Homo sapiens, UniProt Q12809); test: Inhibition of hERG; assay type: toxicity
Sequence of Voltage-gated inwardly rectifying potassium channel KCNH2 (Q12809 whole entry): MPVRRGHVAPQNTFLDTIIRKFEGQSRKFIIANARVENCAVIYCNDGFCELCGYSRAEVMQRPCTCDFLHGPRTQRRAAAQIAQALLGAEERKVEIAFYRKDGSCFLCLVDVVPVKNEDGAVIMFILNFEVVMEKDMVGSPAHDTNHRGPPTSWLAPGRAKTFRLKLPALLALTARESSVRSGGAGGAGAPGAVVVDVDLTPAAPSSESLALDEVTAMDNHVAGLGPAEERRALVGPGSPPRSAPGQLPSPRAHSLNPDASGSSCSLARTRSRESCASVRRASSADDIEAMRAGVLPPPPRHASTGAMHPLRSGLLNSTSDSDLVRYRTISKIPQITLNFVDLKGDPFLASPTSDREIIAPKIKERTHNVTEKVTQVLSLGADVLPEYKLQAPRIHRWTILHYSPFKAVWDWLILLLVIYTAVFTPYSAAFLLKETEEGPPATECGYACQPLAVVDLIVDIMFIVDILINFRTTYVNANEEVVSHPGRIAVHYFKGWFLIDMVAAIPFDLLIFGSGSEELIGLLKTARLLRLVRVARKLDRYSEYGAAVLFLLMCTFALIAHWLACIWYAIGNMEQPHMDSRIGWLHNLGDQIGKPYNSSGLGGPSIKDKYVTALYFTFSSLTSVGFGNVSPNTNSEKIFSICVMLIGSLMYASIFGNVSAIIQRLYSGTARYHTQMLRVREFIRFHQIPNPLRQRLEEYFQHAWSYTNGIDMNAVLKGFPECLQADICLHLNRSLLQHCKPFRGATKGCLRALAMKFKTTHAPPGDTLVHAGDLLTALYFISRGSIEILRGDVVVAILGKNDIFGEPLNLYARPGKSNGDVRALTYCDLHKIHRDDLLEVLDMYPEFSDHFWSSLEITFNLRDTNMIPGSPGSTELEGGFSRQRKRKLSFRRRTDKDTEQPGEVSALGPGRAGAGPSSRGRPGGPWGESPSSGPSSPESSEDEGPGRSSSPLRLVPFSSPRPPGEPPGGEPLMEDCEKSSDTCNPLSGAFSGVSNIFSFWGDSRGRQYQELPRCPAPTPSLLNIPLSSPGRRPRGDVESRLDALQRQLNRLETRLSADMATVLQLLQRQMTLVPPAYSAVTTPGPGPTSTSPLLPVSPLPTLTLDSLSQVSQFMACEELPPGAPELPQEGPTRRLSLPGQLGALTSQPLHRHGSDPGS

| SMILES | IC50 [1] [µM] | IC50 [2] [µM] | IC50 [3] [µM] | chromatographic logD [4] | Papp [5] [×10⁻⁶ cm/s] | CLH [7] [mL/min/g] | CLH [8] [mL/min/g] | CLH [9] [mL/min/g] | solubility kinetic [16] [µg/mL] | other results |
| --- | --- | --- | --- | --- | --- | --- | --- | --- | --- | --- |
| C[C@H]1C(=O)N(C)C=C(c2cn[nH]c2)c2cc([C@H](O)CO)ccc21 | 0.0251 | 0.0158 | 0.0398 | 0.8 | 0.8 | < 0.8 | < 0.65 | 0.52 | – | solubility at 16 h [6]: > 1000 µg/mL; clearance [10]: 43 mL/min/kg; CL free [11]: 75 mL/min/kg; Vd [12]: 1 L/kg; Vduss [13]: 1.8 L/kg; half-life [14]: 24.6 min; bioavailability [15]: 19% |
| CCOc1ccc2c(c1)C(c1cn(C)cn1)=CN(C)C(=O)[C@@H]2C | 0.0251 | 0.0316 | 0.0501 | 3.6 | 69 | – | – | – | 117 (≈ 376 µM) | – |
| CCS(=O)(=O)c1ccc2c(c1)C(c1cnn(C)c1)=CN(C)C(=O)[C@@H]2C | 0.0794 | 0.0398 | 0.0398 | 2.8 | 14.5 | 2.44 | < 0.65 | < 0.45 | ≥ 222 | – |
| C[C@H]1C(=O)N(C)C=C(c2cnn(C)c2)c2cc([C@H](O)CO)ccc21 | 0.0316 | 0.0316 | 0.0398 | 1.3 | 3.1 | < 0.8 | 1.12 | < 0.45 | – | solubility at 16 h [6]: > 1000 µg/mL; clearance [10]: 19 mL/min/kg; CL free [11]: 31 mL/min/kg; Vd [12]: 1.1 L/kg; Vduss [13]: 1.8 L/kg; half-life [14]: 58.2 min; bioavailability [15]: 66%; Fu [17]: 0.61; clearance [18]: 45 mL/min/kg; CL free [19]: 87 mL/min/kg; Vd [20]: 1.7 L/kg; Vduss [21]: 3.3 L/kg; half-life [22]: 30 min; bioavailability [23]: 39%; Fu [24]: 0.52 |
| CCS(=O)(=O)c1ccc2c(c1)C(C)=CN(C)C(=O)[C@@H]2C | 0.251 | 0.0794 | 0.158 | 3.4 | 15 | 1.18 | 0.77 | < 0.45 | ≥ 131 | – |
| Cc1nc(C2=CN(C)C(=O)[C@H](C)c3ccc(OCCO)cc32)c[nH]1 | 0.0316 | 0.02 | 0.0398 | 1.5 | < 0.3 | – | – | – | ≥ 185 | – |
| C[C@H]1C(=O)N(C)C=C(c2cnn(C)c2)c2cc(C(CO)CO)ccc21 | 0.1 | 0.0316 | 0.0316 | 1.4 | < 0.3 | – | – | – | ≥ 208 | – |
| CCOc1ccc2c(c1)C(c1cnn(C)c1)=CN(C)C(=O)[C@@H]2C | 0.00794 | 0.01 | 0.02 | 4.1 | 57 | 72.36 | < 0.65 | 9.14 | 143 (≈ 459 µM) | – |
| C[C@H]1C(=O)N(C)C=Cc2cc(CN3CCOCC3)ccc21 | 0.631 | 0.158 | 0.398 | 3.3 | 77.5 | 23.76 | 3.37 | < 0.45 | ≥ 142 | – |
| C[C@H]1C(=O)N(C)C=C(c2cn[nH]c2)c2cc([C@@H](O)CO)ccc21 | 0.0398 | 0.0251 | 0.0316 | 0.9 | 0.7 | < 0.8 | – | < 0.45 | – | solubility at 16 h [6]: 417 µg/mL (≈ 1330 µM); clearance [25]: 37 mL/min/kg; Vd [26]: 1.5 L/kg; half-life [27]: 45.6 min; bioavailability [28]: 13% |
| CCOc1ccc2c(c1)C(c1c[nH]c(C)n1)=CN(C)C(=O)[C@@H]2C | 0.02 | 0.0126 | 0.0158 | 3.1 | 40 | – | – | – | ≥ 135 | – |
| COc1cc2c(cc1OC)[C@@H](C)C(=O)N(C)C=C2 | 0.631 | 0.158 | – | 3.4 | 89 | 6.35 | 2.64 | < 0.45 | ≥ 139 | IC50 [29]: > 39.8 µM; IC50 [30]: > 50.1 µM; solubility at 16 h [6]: > 1000 µg/mL |
| CCOc1ccc2c(c1)C=CN(C)C(=O)C2C (racemic) | 1 | 0.501 | 3.16 | 5 | 70 | – | – | – | ≥ 120 | – |
| CCOc1ccc2c(c1)C(c1cc[nH]n1)=CN(C)C(=O)C2C (racemic) | 0.02 | 0.0316 | 0.126 | 3.8 | 54 | – | – | – | ≥ 99 | – |
| CCS(=O)(=O)c1ccc2c(c1)C(c1ccccc1)=CN(C)C(=O)C2C (racemic) | 0.501 | 0.251 | 1.58 | 5.1 | 100 | – | – | – | ≥ 146 | – |
| CC1C(=O)N(C)C=Cc2cc(OCC(C)(C)O)ccc21 (racemic) | 0.794 | 0.251 | 0.631 | 3.6 | 74 | – | – | – | ≥ 131 | – |
| CCS(=O)(=O)c1ccc2c(c1)C(c1ccncc1)=CN(C)C(=O)C2C (racemic) | 1.58 | 0.631 | 1.26 | 2.8 | 35 | – | – | – | 128 (≈ 359 µM) | – |
| C[C@H]1C(=O)N(C)C=Cc2ccccc21 (racemic) | 5.01 | 1.58 | 5.01 | 4.3 | 100 | – | – | – | ≥ 86 | – |
